High-throughput results deposited in PubChem by several laboratories.
Calb biofilm kill = clotrimazole potentiators killing C. albicans biofilm, primary screen, 4-compound mixtures; C. albicans biofilm persisters + clotrimazole, fluorescence viability; primary screen in compound mixtures of four per well; inhibition, % at 7.6 µM; actives 0.02% (n = 120,000); AID 1242, 2008;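 active means inhibition above 30.3% in the primary screen of four-compound pools, then above 30% when the compound was retested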;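 further: compounds exposed to preformed 24 h biofilms for 48 h; 0% = untreated biofilm control and 100% = clotrimazole plus chlorhexidine kill blank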
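System: C. albicans CAF4-2 wild-type biofilms; Medium: RPMI/MOPS medium, pH 7.0; Reagent: Clotrimazole, 50 µg/mL; Times: biofilm formation 24 h, compound exposure 48 h, 37 °C; Detection: 2-h Alamar Blue fluorescence, 535/590 nm excitation/emission; Evaluation: percent inhibition of biofilm viability.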
ROMK primary = ROMK potassium channel modulators, primary screen, cell-based, thallium flux, MLSMR library; B-score at 10 µM; Tet-inducible ROMK, thallium flux fluorescence; actives lie on both sides; actives 2% (n = 130,000);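 active means signal ratio slope over the read window, or its plate-corrected B-score, at least 3 SD from the plate mean, either direction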;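 further: B-score of the F/F0 ratio slope over 7 to 12 s after thallium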
Target sequence (P48048 whole entry, looked up): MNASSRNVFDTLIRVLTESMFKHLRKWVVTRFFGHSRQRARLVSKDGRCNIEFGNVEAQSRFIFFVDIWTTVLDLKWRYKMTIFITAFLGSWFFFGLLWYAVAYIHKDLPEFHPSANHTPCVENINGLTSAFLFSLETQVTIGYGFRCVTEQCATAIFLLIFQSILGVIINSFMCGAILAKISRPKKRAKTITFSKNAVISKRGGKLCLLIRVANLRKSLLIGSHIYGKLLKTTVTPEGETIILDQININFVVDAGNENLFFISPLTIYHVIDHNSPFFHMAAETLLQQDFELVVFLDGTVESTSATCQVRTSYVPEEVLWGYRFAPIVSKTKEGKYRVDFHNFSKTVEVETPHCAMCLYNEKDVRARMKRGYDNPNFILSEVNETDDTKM
ROMK retest = ROMK channel modulator hit retest, confirmation, cell-based, thallium flux, duplicate, resupplied hits; AID 1917, 2009; actives 54% (n = 3,000); fluorescence ratio; active compounds read low; normalized thallium flux (F/F0 slope) at 10 µM; shares compounds with ROMK primary;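 active means Flux at 10 µM at least 3 SD below or above vehicle control mean in one or both replicates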
* marks the source's active call; other numbers are inactive results; u = inconclusive; x = not tested or not shown. This excerpt belongs to a sample that is enriched for hits.

SMILES	Calb biofilm kill	ROMK primary	ROMK retest
CCCc1[nH]nc2c1C(c1ccoc1)C(C#N)=C(N)O2 (stereo unspecified)	-2	-3.7*	0.052*
CCCc1nc(SCC(=O)N2CCCc3ccccc32)c2c(=O)n(C)c(=O)n(C)c2n1	x	x	0.057*
N=c1n(CCN2CCCCC2)c2ccccc2n1CC(O)c1ccc(Cl)c(Cl)c1 (stereo unspecified)	x	-4.5*	0.046*
CCn1c(SCC(=O)Nc2c(C)n(C)n(-c3ccccc3)c2=O)nnc1-c1cccc(C)c1	x	-0.011	x
O=C(/C=C/c1ccco1)Oc1cccc2cccnc12	13	x	x
CN1CCN(C(=O)C2=C[C@@H](C(C)(C)C)C[C@@H](OCc3ccc(CO)cc3)O2)CC1	7	x	x
CCN1CCN(C(c2cc3cc4c(cc3[nH]c2=O)OCO4)c2nnnn2C(C)(C)CC)CC1 (stereo unspecified)	x	-0.64	x
COc1cc(/C=N/NC(=O)c2cccnc2)ccc1OCC(=O)Nc1ccc(C)cc1	12	x	x
O=C(CC12CC3CC(CC(C3)C1)C2)NCO	x	0.11	x
NC(=O)C1CCN(C(=O)c2ccc3c(=O)n(Cc4ccco4)c(SCC(=O)c4ccc(F)cc4)nc3c2)CC1	25	2.8*	0.092
CCn1nnnc1NCc1ccc(OCc2c(F)cccc2Cl)c(OC)c1	10	-0.35	x
COc1ccc(CN=C2NC(=O)CC(C(=O)Nc3ccc(F)cc3)S2)cc1 (stereo unspecified)	25	x	x
O=C(Cn1nc(-c2ccccc2)nc1-c1ccccc1)N1CCOCC1	x	-0.38	x
CCC(Oc1ccccc1)C(=O)N(Cc1ccccc1)c1ccccn1 (stereo unspecified)	4	-0.79	x
Clc1ccc(Cl)c(OCCCCNCc2ccccc2)c1	12	-3.2*	0.066*
COc1cccc(Nc2nc3cc(OC)ccc3cc2C#N)c1	1	-0.75	x
CCOc1ccc(OCC)c(N=c2oc3c(C)ncc(CO)c3cc2C(N)=O)c1	x	-0.85	x
CCOC(=O)c1ccc(NC(=O)CCS(=O)(=O)c2ccc(Br)s2)cc1	x	0.15	x
CCOc1cc(N2CCOCC2)c(OCC)cc1NC(=O)COc1ncnc2ccccc12	x	-0.64	x
CCOC(=O)C1=C(Cc2ccc(C)cc2)C(=O)c2ccccc2C1=O	x	-5.1*	0.054*
Cc1cccc(OCCn2c(=O)oc3ccc(C)cc32)c1	23	-2.3	x
O=[N+]([O-])c1cc(S(=O)(=O)N2CCCCCC2)ccc1Cl	12	-3.9*	0.064*
CSc1nc(=S)cc(C)[nH]1	1	x	x
S=C1NC2(CCCC2)N=C1c1ccccc1	8	-1.8	x
COc1ccc(CCNC(=O)COC(=O)CCC(=O)c2ccc(F)cc2)cc1	10	0.56	x
SMILES	Calb biofilm kill	ROMK primary	ROMK retest
O=C(c1ccco1)N1CCC(c2ccccc2)C1 (stereo unspecified)	x	-0.37	x
Cc1ccc(Cl)cc1N1CCN(S(=O)(=O)c2ccc3[nH]c(=O)c(=O)[nH]c3c2)CC1	7	0.27	x
COc1ccc2cc(C(c3nnnn3Cc3ccc(F)cc3)N3CCCCCC3)c(=O)[nH]c2c1 (stereo unspecified)	x	x	0.056*
OCC1(CC2CCCCO2)CCN(C/C=C/c2ccccc2)CC1 (stereo unspecified)	14	x	x
CC(C)(C)c1ccc(-c2nc(-c3ccncc3)no2)cc1	1	-0.32	x
CCn1c(SCC(=O)Nc2ccccc2N2CCCCC2)nc2c1c(=O)n(C)c(=O)n2C	x	x	0.074
COc1ccc(NC(=O)c2c(NC(=O)CCC(=O)O)sc(-c3ccccc3)c2C)cc1	13	x	0.08
Cc1ccc(C(=O)N2CCN(S(=O)(=O)c3ccccc3)CC2)cc1	8	2.7*	u
Cc1ccc(-c2csc3ncnc(N4CCc5ccccc5C4)c23)cc1	15	x	x
COc1ccccc1NS(=O)(=O)c1cccc(N=C2N=C(N)c3ccccc32)c1	15	x	0.081
Cc1nc2ccc(NC(=O)c3cccc(S(=O)(=O)N(C)c4ccccc4)c3)cc2s1	13	-1.4	x
N#Cc1nc(-c2cccs2)oc1NCc1ccccc1	x	-3.6*	0.054*
CN(CCC#N)S(=O)(=O)c1ccc2c(c1)c(=O)n(C)c(=O)n2C	x	-0.027	x
Cc1nn(-c2ccccc2)c(N2CCCC2)c1/C=N/NC(=O)c1cc(-c2cccnc2)nc2ccccc12	18	x	x
CCOC(=O)c1ccc(-c2ccc(CO)o2)cc1	x	-0.1	x
O=C(O)c1cccc(-c2ccc(/C=c3/sc4nc5ccccc5n4c3=O)o2)c1	23	x	0.04*
O=C(CCCn1cnc([N+](=O)[O-])n1)Nc1ccc(Cl)cc1Cl	21	-0.032	x
CCCN1C(=O)/C(=C\C=C2/C=CN(CC)c3ccccc32)SC1=S	-3	x	x
Cc1cc(C)nc(SCC(=O)c2cc3ccccc3oc2=O)n1	x	-4.1*	0.06*
COCCCNC(=S)N/N=C/c1ccc2ccccc2c1	10	x	x
